Each block holds one compound with its values, some of them ahead of it. Active and inactive are the calls of the source. The calls are words filed in the database; no cut-off is given here.
What was measured:
[1] = target: Tumour suppressor p53/oncoprotein Mdm2 (Homo sapiens, UniProt Q00987); experiment: Inhibition of human MDM2 (1 to 125 residues) and p53 (unknown origin) interaction pre-incubated for 20 mins before peptide-2-biot addition and measured after 3 hrs by HTRF assay; type: protein assay
NCI-H1299 = experiment: Antiproliferative activity against p53 -/- human NCI-H1299 cells incubated for 72 hrs by MTS assay; type: functional, cell-based; details: NCI-H1299, 72 h
How it was run: (§1)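 Cells treated with compound for 72 h; IC50 fitted to polynomial curves from three separate experiments, reported as average with standard deviation. HCT116 p53 −/− is an isogenic p53 knockout line. H1299 carries a homozygous partial deletion of the p53 gene and expresses no p53 protein.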

HCT-116 [2] = experiment: Antiproliferative activity against p53 -/- human HCT116 cells incubated for 72 hrs by MTS assay; type: functional, cell-based; details: HCT-116, 72 h; how it was run: as §1
HCT-116 [3] = experiment: Antiproliferative activity against human HCT116 cells expressing wild type p53 incubated for 72 hrs by MTS assay; type: functional, cell-based; details: HCT-116, 72 h; how it was run: as §1
SJSA-1 = experiment: Antiproliferative activity against human SJSA1 cells expressing wild type p53 incubated for 72 hrs by MTS assay; type: functional, cell-based; details: SJSA-1, 72 h; how it was run: as §1
[4] = target: T1, Tumour suppressor p53/oncoprotein Mdm2 (Homo sapiens) (UniProt P04637+Q00987); experiment: Inhibition of MDM2/p53 interaction in human HCT116 cells deficient in p53 assessed as increase in MDM2 protein levels at 10 uM incubated for 6 hrs by Western blot method; type: cell-based
How it was run: (§2)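 HCT116 cells, p53 +/+ and isogenic p53 −/−, treated with compound at 10 μM for 6 h. Lysates probed by Western blot for p53, MDM2 and p21 protein levels. Actin served as the loading control.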

[5] = target: T1, Tumour suppressor p53/oncoprotein Mdm2 (Homo sapiens); experiment: Inhibition of MDM2/p53 interaction in human HCT116 cells deficient in p53 assessed as increase in p53 activation at 10 uM incubated for 6 hrs by Western blot method; type: cell-based; how it was run: as §2
[6] = target: T1, Tumour suppressor p53/oncoprotein Mdm2 (Homo sapiens); experiment: Inhibition of MDM2/p53 interaction in human HCT116 cells expressing wild type p53 assessed as increase in p53 activation at 10 uM incubated for 6 hrs by Western blot method; type: cell-based; how it was run: as §2
[7] = target: T1, Tumour suppressor p53/oncoprotein Mdm2 (Homo sapiens); experiment: Inhibition of MDM2/p53 interaction in human HCT116 cells expressing wild type p53 assessed as increase in MDM2 protein levels at 10 uM incubated for 6 hrs by Western blot method; type: cell-based; how it was run: as §2
[8] = target: T1, Tumour suppressor p53/oncoprotein Mdm2 (Homo sapiens); experiment: Inhibition of MDM2/p53 interaction in human HCT116 cells deficient in p53 assessed as increase in p21 protein levels at 10 uM incubated for 6 hrs by Western blot method; type: cell-based; how it was run: as §2
[9] = target: T1, Tumour suppressor p53/oncoprotein Mdm2 (Homo sapiens); experiment: Inhibition of MDM2/p53 interaction in human HCT116 cells expressing wild type p53 assessed as increase in p21 protein levels at 10 uM incubated for 6 hrs by Western blot method; type: cell-based; how it was run: as §2

Chain of Tumour suppressor p53/oncoprotein Mdm2 (P04637 whole entry, the tested form may be a part): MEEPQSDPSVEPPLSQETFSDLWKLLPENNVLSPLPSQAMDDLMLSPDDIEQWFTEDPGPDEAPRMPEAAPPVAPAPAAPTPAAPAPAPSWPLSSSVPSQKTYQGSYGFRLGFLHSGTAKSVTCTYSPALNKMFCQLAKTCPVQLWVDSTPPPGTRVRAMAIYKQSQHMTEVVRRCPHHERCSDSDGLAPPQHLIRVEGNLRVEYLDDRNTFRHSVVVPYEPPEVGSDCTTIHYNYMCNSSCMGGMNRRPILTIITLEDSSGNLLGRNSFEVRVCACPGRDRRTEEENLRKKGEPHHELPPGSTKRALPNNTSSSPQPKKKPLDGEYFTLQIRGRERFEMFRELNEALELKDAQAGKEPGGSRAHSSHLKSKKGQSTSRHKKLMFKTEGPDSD
Chain of Tumour suppressor p53/oncoprotein Mdm2 (Q00987 whole entry, the tested form may be a part): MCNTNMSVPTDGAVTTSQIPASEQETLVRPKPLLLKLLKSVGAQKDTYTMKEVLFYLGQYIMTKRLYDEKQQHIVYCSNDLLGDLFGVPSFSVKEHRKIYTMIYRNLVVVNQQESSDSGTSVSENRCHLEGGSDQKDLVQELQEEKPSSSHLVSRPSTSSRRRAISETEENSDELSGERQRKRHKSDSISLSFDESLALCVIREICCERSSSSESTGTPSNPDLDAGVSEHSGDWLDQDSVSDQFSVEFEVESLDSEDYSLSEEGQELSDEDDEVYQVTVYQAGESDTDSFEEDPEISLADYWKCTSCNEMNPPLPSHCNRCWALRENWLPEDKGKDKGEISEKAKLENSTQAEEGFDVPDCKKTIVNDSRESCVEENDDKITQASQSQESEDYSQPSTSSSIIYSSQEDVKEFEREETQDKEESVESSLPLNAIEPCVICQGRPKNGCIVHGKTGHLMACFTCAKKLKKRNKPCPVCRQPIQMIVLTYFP
T1 sequence (P04637 whole entry, looked up): as the sequence (P04637 whole entry, the tested form may be a part) above
T1 sequence (Q00987 whole entry, looked up): as the sequence (Q00987 whole entry, the tested form may be a part) above

Structure (SMILES): CC(C)(C)C[C@@H]1C=C(C(=O)Nc2ccc(C(=O)O)cc2)[C@H](c2cccc(Cl)c2F)[C@]12C(=O)Nc1cc(Cl)ccc12 (racemic)
IC50 [1]: 350 nM

Structure (SMILES): CC(C)(C)C[C@@H]1C=C(C(=O)N[C@H]2CC[C@H](O)CC2)[C@H](c2cccc(Cl)c2F)[C@]12C(=O)Nc1cc(Cl)ccc12 (racemic)
IC50 [1]: 619 nM

Structure (SMILES): CC(C)(C)C[C@@H]1C=C(C(=O)NCCN2CCOCC2)[C@H](c2cccc(Cl)c2F)[C@]12C(=O)Nc1cc(Cl)ccc12 (racemic)
IC50 (NCI-H1299): > 20 µM
IC50 (HCT-116 [2]): > 20 µM
IC50 [1]: 33 nM
IC50 (HCT-116 [3]): 4.84 µM
IC50 (SJSA-1): 7.5 µM

Structure (SMILES): CC(C)(C)C[C@@H]1C=C(C(=O)O)[C@H](c2cccc(Cl)c2F)[C@]12C(=O)Nc1cc(Cl)ccc12 (racemic)
IC50 (NCI-H1299): > 20 µM
IC50 (HCT-116 [2]): > 20 µM
IC50 [1]: 10.1 nM
IC50 (HCT-116 [3]): 10.5 µM
IC50 (SJSA-1): 7.44 µM

Structure (SMILES): CC(C)(C)CC1C=C(C(=O)O)C(c2cccc(Cl)c2F)C12C(=O)Nc1cc(Cl)ccc12 (single isomer, unassigned; (+)) [listing 1 of 2 here]
IC50 (NCI-H1299): > 20 µM
IC50 (HCT-116 [2]): > 20 µM
IC50 [1]: 3.1 nM
IC50 (HCT-116 [3]): 11.6 µM
IC50 (SJSA-1): 7.8 µM

Structure (SMILES): CC(C)(C)CC1C=C(C(=O)Nc2ccc(C(=O)O)cc2)C(c2cccc(Cl)c2F)C12C(=O)Nc1cc(Cl)ccc12 (single isomer, unassigned; (+))
IC50 [1]: 655 nM

Structure (SMILES): CC(C)(C)CC1C=C(C(=O)NCCN2CCOCC2)C(c2cccc(Cl)c2F)C12C(=O)Nc1cc(Cl)ccc12 (single isomer, unassigned; (+)) [listing 1 of 2 here]
IC50 (NCI-H1299): 9.73 µM
IC50 (HCT-116 [2]): > 20 µM
IC50 [1]: 23.7 nM
IC50 (HCT-116 [3]): 2.92 µM
IC50 (SJSA-1): 0.96 µM

Structure (SMILES): CC(C)(C)CC1C=C(C(=O)NCCN2CCOCC2)C(c2cccc(Cl)c2F)C12C(=O)Nc1cc(Cl)ccc12 (single isomer, unassigned; (+)) [listing 2 of 2 here]
inhibition [4]: inactive
inhibition [5]: inactive
inhibition [6]: Active
inhibition [7]: Active
inhibition [8]: inactive
inhibition [9]: Active

Structure (SMILES): CC(C)(C)CC1C=C(C(=O)O)C(c2cccc(Cl)c2F)C12C(=O)Nc1cc(Cl)ccc12 (single isomer, unassigned; (+)) [listing 2 of 2 here]
inhibition [4]: inactive
inhibition [5]: inactive
inhibition [6]: Active
inhibition [7]: Active
inhibition [8]: inactive
inhibition [9]: Active

Structure (SMILES): CC(C)(C)CC1C=C(C(=O)Nc2ccc(C(=O)O)cc2)C(c2cccc(Cl)c2F)C12C(=O)Nc1cc(Cl)ccc12 (single isomer, unassigned; (-))
IC50 [1]: 1040 nM

Structure (SMILES): CC(C)(C)CC1C=C(C(=O)NCCN2CCOCC2)C(c2cccc(Cl)c2F)C12C(=O)Nc1cc(Cl)ccc12 (single isomer, unassigned; (-))
IC50 [1]: 1140 nM

Structure (SMILES): CC(C)(C)CC1C=C(C(=O)O)C(c2cccc(Cl)c2F)C12C(=O)Nc1cc(Cl)ccc12 (stereo in doubt; (-)-8')
IC50 [1]: 538 nM

Structure (SMILES): COc1ccc(C2=N[C@@H](c3ccc(Cl)cc3)[C@@H](c3ccc(Cl)cc3)N2C(=O)N2CCNC(=O)C2)c(OC(C)C)c1 [NUTLIN-3]
IC50 (NCI-H1299): 10.4 µM
IC50 (HCT-116 [2]): > 20 µM
IC50 (HCT-116 [3]): 1.3 µM
IC50 (SJSA-1): 1.44 µM

Second part, the compound after the results:

IC50 [1]: 3380 nM
Structure (SMILES): CC(C)(C)C[C@@H]1C=C(C(=O)NCCN2CCOCC2)[C@@H](c2cccc(Cl)c2F)[C@]12C(=O)Nc1cc(Cl)ccc12 (racemic)

IC50 [1]: 739 nM
Structure (SMILES): CC(C)(C)C[C@H]1C=C(C(=O)NCCN2CCOCC2)[C@H](c2cccc(Cl)c2F)[C@]12C(=O)Nc1cc(Cl)ccc12 (racemic)

IC50 [1]: 1260 nM
Structure (SMILES): CC(C)(C)C[C@@H]1C=C(C(=O)N[C@H]2C[C@@](C)(O)C2)[C@H](c2cccc(Cl)c2F)[C@]12C(=O)Nc1cc(Cl)ccc12 (racemic)

IC50 [1]: 3680 nM
Structure (SMILES): CC(C)(C)C[C@H]1C=C(C(=O)NCCN2CCOCC2)[C@@H](c2cccc(Cl)c2F)[C@]12C(=O)Nc1cc(Cl)ccc12 (racemic)

IC50 [1]: 712 nM
Structure (SMILES): CC(C)(C)CC1C=C(C(=O)NC2CC(C)(O)C2)C(c2cccc(Cl)c2F)C12C(=O)Nc1cc(Cl)ccc12 (single isomer, unassigned; (+))

IC50 [1]: 303 nM
Structure (SMILES): CC(C)(C)CC1C=C(C(=O)NC2CCC(O)CC2)C(c2cccc(Cl)c2F)C12C(=O)Nc1cc(Cl)ccc12 (single isomer, unassigned; (+))

IC50 [1]: 3030 nM
Structure (SMILES): CC(C)(C)CC1C=C(C(=O)NC2CC(C)(O)C2)C(c2cccc(Cl)c2F)C12C(=O)Nc1cc(Cl)ccc12 (single isomer, unassigned; (-))

IC50 [1]: 3720 nM
Structure (SMILES): CC(C)(C)CC1C=C(C(=O)NC2CCC(O)CC2)C(c2cccc(Cl)c2F)C12C(=O)Nc1cc(Cl)ccc12 (single isomer, unassigned; (-))
